Reference: PMC3135172 (Cell, 2011)

Columns and labels:
[1] = tested on: H4K12ac; experiment: Enrichment of H4K12ac in cells cultured in trichostatin A; assay type: cell-based; settings: Figure S7H
[2] = target: BPTF bromodomain (Homo sapiens, UniProt Q12830); assay type: binding; settings: GST-tagged bromodomain, peptide array on modified cellulose scaffold
Summary of the method: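 Each acetylated peptide sits on a cellulose membrane, e.g. H4 residues 11–25 carrying a single ε-amine acetyl-lysine. […] Control and replicate blots were run. Spots that stained on the blot were retested for binding in solution.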

[3] = tested on: BPTF bromodomain V108A; experiment: ITC of H4K16ac peptide with BPTF bromodomain mutant V108A; assay type: binding, human; settings: Kd outside of the accurately measurable range, Figure 5D
[4] = tested on: BPTF bromodomain Y147F; experiment: ITC of H4K16ac peptide with BPTF bromodomain mutant Y147F; assay type: binding, human; settings: Kd outside of the accurately measurable range, Figure 5D
[5] = tested on: BPTF bromodomain W91A; experiment: ITC of H4K16ac peptide with BPTF bromodomain mutant W91A; assay type: binding, human; settings: not reliably quantifiable, Figure 5E
[6] = tested on: PHD-bromo module F154A mutant; experiment: FPA of PHD-bromo mutant F154A with histone peptides; assay type: binding, human; settings: Figure 4B
[7] = tested on: BPTF bromodomain D101A; experiment: ITC of H4K16ac peptide with BPTF bromodomain mutant D101A; assay type: binding, human; settings: not reliably quantifiable, Figure 5E
[8] = tested on: BPTF PHD finger; experiment: Binding of short H3K4me3 peptide in the absence of DNA; set-up: species or system human; settings: Figure S2D

For `CC(/C=C/C(=O)NO)=C\[C@@H](C)C(=O)c1ccc(N(C)C)cc1` [trichostatin A], the “enrichment of H4K12ac mark” value [1] was “substantial enrichment of the mark”.

“H4K20ac: histone H4 peptide (residues 11–25 on the array) acetylated on the ε-amine of lysine 20” was tested, and the “SPOT blot interaction / staining” value [2] was “reproducible staining”.

In the case of “H4K16ac: histone H4 peptide (residues 11–25 on the array) acetylated on the ε-amine of lysine 16”, the “H4K16ac binding by V108A bromodomain” value [3] is reported as “modest binding deficits”, the “H4K16ac binding by Y147F bromodomain” value [4] is reported as “modest binding deficits” and the “H4K16ac binding by W91A bromodomain” value [5] is reported as “more severe loss of affinity”. The “peptide binding to F154A mutant” value [6] was “abolishes bromodomain binding of H4K16ac”, the “SPOT blot interaction / staining” value [2] was “reproducible staining” and the “H4K16ac binding by D101A bromodomain” value [7] was “more severe loss of affinity”.

“H3K4me3 peptide: short H3K4me3[1–8] peptide used for the DNA ruler, tested without DNA” was tested, and the “binding of short peptide without DNA” value [8] was “bound effectively in the absence of DNA”.

In the case of “unmodified counterpart: unmodified histone H4 peptide, without acetylation [reference compound]”, the “SPOT blot interaction / staining” value [2] is reported as “displayed no detectable signal above background”.
